Only a selection was taken, and hits are over-represented in it overall.
H69AR growth 86K: blocks growth of human H69AR lung tumor cells | H69AR lung tumor viability, ATP luminescence, 72 h; active compounds read low | actives 6% (n = 85,000) | AID 598 | viability, % at 10 µM;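 active means viability at or below 40%; inactive means viability above 40%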;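 further: multidrug resistant small cell line overexpressing MRP-1 efflux transporter; 100% = mean luminescence of untreated control wells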
HCT116 bCat-KO: beta-catenin-lacking colon tumor cell growth suppression. HCT116 beta-catenin knockout viability, CellTiter-Glo, 60 h; active compounds read low. viability, % at 10 µM. actives 1.5% (n = 140,000). AID 818;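 active means viability at or under a set limit, the compound median less 4 SD, cut at about 6% in these data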;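 further: 0% = Hyamine 1622 control at 20 µM and 100% = untreated cell control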
PTEN del growth: suppresses growth of cells with PTEN deletion | viability, % at 10 µM | actives 1.2% (n = 140,000) | HCT116 PTEN-null viability, CellTiter-Glo, 60 h; active compounds read low;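 active means viability at or below a set limit, 4 SD under the median of all tested compounds, cut at about 3.7% in these data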;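 further: PTEN knockout HCT116 line with beta catenin targeted HCT116 as companion control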
HUVEC prolif 384: human endothelial cell proliferation inhibition | HUVEC proliferation, CellTiter-Glo luminescence, 72 h; active compounds read low | viability, % at 10 µM (by protocol) | actives 1.1% (n = 86,000);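 active means viability at or below 30%; inactive means viability above 30%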;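 further: 100% = median luminescence of DMSO-only cell control wells on each plate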
Fibroblast inh: blocks proliferation of human lung fibroblasts; viability, % at 10 µM; actives 1.1% (n = 85,000); LL 47 human lung fibroblast viability, ATP luminescence; active compounds read low;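 active means viability at or below 50% in the single dose screen; inactive means viability above 50%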;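 further: compound exposure lasted 72 h before the ATP readout; 100% = median luminescence of untreated cell-only wells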
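material = human LL 47 lung fibroblast cells | dosing = compounds added from tenfold dosing solution, 0.1% DMSO final | timing = overnight cell rest, 72 h compound treatment at 37 °C | measured by = CellTiter-Glo luminescence measuring cellular ATP | evaluation = % viability versus median cells-only luminescence | control set = cell-only wells, no compound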
Active calls of the source: *; / = no result shown.

SMILES	H69AR growth 86K	HCT116 bCat-KO	PTEN del growth	HUVEC prolif 384	Fibroblast inh
CCOc1ccc(-c2[nH]ncc2-c2csc(C)n2)c(O)c1	/	82	70	/	/
COCCCn1c(SCC(=O)Nc2ccc(NC(=O)c3ccco3)c(OC)c2)nc2ccccc2c1=O	32*	92	104	97	93
O=C(Nc1cccnc1)c1cccnc1	45	97	94	99	95
Cc1ccc(C(=O)CC2(O)C(=O)N(C)c3ccc(Br)cc32)c(C)c1 (configuration not stated)	36*	71	80	83	86
Cc1cccc(N2CCN(C(=O)n3ccnc3)CC2)c1C	45	88	88	85	91
Cc1cc(NC(=O)CSc2nc(C(C)C)nc3ccccc23)no1	14*	26	28	73	75
O=C1/C(=C/c2cccnc2)Oc2cc(OS(=O)(=O)c3ccc(F)cc3)ccc21	35*	81	88	94	95
CCOC(=O)c1cccc(NC(=O)CSc2nc3ccccc3c(=O)n2CC)c1	40*	81	80	70	79
CCn1ncc(C2=NOC(C(=O)NCc3ccccc3)C2)c1C (configuration not stated)	26*	15	19	50	49*
COc1ccc(CCn2c(N3CCN(C)CC3)nc3c2c(=O)[nH]c(=O)n3C)cc1	88	98	99	92	98
Cc1ccc(Cn2c(=N)n(CC(O)c3ccco3)c3ccccc32)cc1 (configuration not stated)	73	62	58	92	90
COc1cccc(OCc2nc3ncc(Br)cc3[nH]2)c1	25*	11	18	48	47*
COc1ccc(-n2ncc3c(NCC4CCCO4)ncnc32)cc1 (configuration not stated)	87	101	103	85	112
c1ccc(-c2oc3ncnc(NCCCN4CCOCC4)c3c2-c2ccccc2)cc1	3.1*	36	34	37	75
COc1cc(/C=N/NC(=S)Nc2cccc(Cl)c2C)ccc1OCC(=O)N1CC(C)OC(C)C1 (configuration not stated)	/	64	53	/	/
CC(=NCCN1CCNCC1)C1=C(O)CC(C)(C)CC1=O	102	104	93	100	103
Cc1c(C(=O)NCCC2=CCCCC2)oc2ccc(S(=O)(=O)N3CCOCC3)cc12	10*	26	14	53	62
O=C(Cc1ccc(-n2c(=O)[nH]c3ccsc3c2=O)cc1)N1CCN(c2ccc(Cl)cc2)CC1	/	91	91	/	/
Cc1cc(N2CCN(c3ccccc3)CC2)nc(-n2nc(C)cc2C)n1	9.3*	50	33	108	96
CC1CC=C2C(C#N)=C(N)C(C#N)(C#N)C(c3cccs3)C2C1 (configuration not stated)	32*	78	77	82	90
Oc1c(C(c2ccccc2)N2CCc3ccccc3C2)sc2ncnn12 (configuration not stated)	84	81	96	88	98
CC1(C)Cc2c(cnn2-c2ccccc2)-c2c1c1ccccc1n2CC(O)CCl (configuration not stated)	25*	72	66	60	92
Cc1cc(C(=O)Nc2nc3ccc(S(C)(=O)=O)cc3s2)c(C)o1	51	80	88	94	46*
CCn1cc([N+](=O)[O-])c(C(=O)Nc2nc(-c3ccc(C)cc3)c(C)s2)n1	/	6	3.3*	/	/
Cc1[nH][nH]c(=O)c1C(c1ccc(-c2ccc(Cl)c(Cl)c2)o1)c1c(C)[nH][nH]c1=O	30*	49	43	38	69
SMILES	H69AR growth 86K	HCT116 bCat-KO	PTEN del growth	HUVEC prolif 384	Fibroblast inh
Cc1ccc(-c2ccc(/C=N\NC(=O)c3cc4c(ccc5ccccc54)o3)o2)cc1[N+](=O)[O-]	/	1.2*	0.6*	/	/
O=C(NCC1CCCO1)C1CCN(C(=O)c2ccc(Br)cc2)CC1 (configuration not stated)	76	82	88	98	97
O=C(CSc1ccc2ccccc2n1)N1CCC(c2noc3ccc(F)cc23)CC1	87	93	87	93	102
O=C(OCC(=O)N1CCN(C(=O)c2ccco2)CC1)c1ccccc1C(=O)c1ccccc1	83	104	103	100	95
O=C(Nc1nc2ccccc2s1)c1cc2c(s1)-c1ccccc1OC2	18*	61	48	45	30*
O=c1[nH]c2ccc(Br)cc2c(-c2ccccc2)c1N1CCOCC1	68	81	81	90	82
COc1ccc2c(c1)CCc1c(C(=O)N3CC4(C)CC3CC(C)(C)C4)noc1-2 (configuration not stated)	35*	71	76	86	96
CCOC(=O)C(NC(=O)CCC(=O)Nc1ccc(S(N)(=O)=O)cc1)C(O)c1ccccc1 (configuration not stated)	32*	96	96	99	/
Cc1ccc(C(=O)NCC(=O)OC(C)C(=O)NCCC2=CCCCC2)cc1C (configuration not stated)	/	88	86	/	/
Cc1cc2c(N)cccc2nn1	94	97	101	104	108
COc1ccc(NC(=O)CSc2nc3ccccc3c(=O)n2-c2ccc3c(c2)OCO3)c(OC)c1	9.4*	62	76	76	120
O=C1c2[nH]nc(-c3ccccc3O)c2C(c2cccc(Cl)c2)N1Cc1ccco1 (configuration not stated)	0.8*	62	49	4.9*	88
Cc1[nH][nH]c(=O)c1C(c1cc([N+](=O)[O-])ccc1O)c1c(C)[nH][nH]c1=O	/	91	85	/	/
CCOC(=O)c1c(NC(=O)COc2ncnc3sccc23)sc2c1CCC2	55	84	90	20*	81
COc1ccc(CNC(=O)c2c(N)n(CCCN3CCOCC3)c3nc4ccccc4nc23)cc1	1.2*	1.4*	1.7*	7.0*	92
COc1cc2c(cc1OC)CN(C(C)C(=O)N1CCc3ccccc31)CC2 (configuration not stated)	18*	58	60	77	86
C(=N\Nc1nc(-c2ccccc2)cs1)/c1cccnc1	/	75	81	/	/
Cc1cc2c(cc(C(=O)OCC(=O)NCc3ccco3)n2C)s1	27*	25	27	58	71
COc1ccc(-c2nn(-c3ccccc3)cc2C(=O)Nc2nccs2)cc1	23*	72	60	75	103
Cc1nnc(NC(=O)CSc2nc(C(C)C)nc3ccccc23)s1	/	57	37	/	/
COCC(C)n1c(C)cc(C(=O)COC(=O)c2c(NC(C)=O)sc(C)c2C)c1C (configuration not stated)	3.2*	/	/	31	62
COc1ccc(Nc2nc(N3CCCC3)nc3ccccc23)c(OC)c1	2.1*	1.4*	1.4*	32	105
CC(C)COc1ccc(C(=O)Nc2ccc(NC(=O)c3ccco3)c(Cl)c2)cc1	6.7*	39	41	37	87
Fc1ccccc1NC(=S)N1CCN(c2ccccn2)CC1	/	83	94	/	/
CN1CCN(c2ccc([N+](=O)[O-])cc2/C=N/NC(=O)c2cccc([N+](=O)[O-])c2)CC1	/	5.3*	4	/	/
COC(=O)c1cc(C(=O)OCC(=O)Nc2ccccc2OC(F)F)cc([N+](=O)[O-])c1	/	97	100	/	/
COc1ccc(-n2nc(C(=O)NCC(=O)NCc3ccco3)c3ccccc3c2=O)cc1	101	91	98	91	103
CN=C1S/C(=C\c2ccc(N3CCOCC3)cc2C)C(=O)N1C	/	101	96	/	/

Compound activity as filed in PubChem BioAssay.
